Hits are enriched below; roughly 1.7% of the tested compounds scored in any of these assays.
TPT1 inhibitor: Candida albicans TPT1 enzyme inhibitors, primary screen, biochemical, fluorescence polarization; AID 1962, 2009; inhibition, % at 5 µM; recombinant caTPT1, FP RNA substrate dephosphorylation; actives 0.81% (n = 300,000);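 active = inhibition above the mean of all tested compounds plus 3 SD, set per screening campaign, cut at about 24% in these data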;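 also: plate controls were DMSO alone for no effect and ferristatin control at 100 nM for full effect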
NR1D1 modulator: modulators of Rev-erb alpha DNA binding, primary screen, biochemical, FITC-DNA, fluorescence polarization, uHTS; Nuclear receptor subfamily 1 group D member 1 (Homo sapiens), P20393; activity, % at 10 µM; actives 0.79% (n = 370,000); AID 1259318, 2017; Rev-erbα–FITC-DNA binding, 90 min;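 active = activity above about 14%, limit read from the data; passing the limit was not always enough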;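 also: 0% = DMSO wells with 35 nM protein and 100% = DMSO wells with 750 nM protein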
Target sequence (P20393 whole entry, looked up): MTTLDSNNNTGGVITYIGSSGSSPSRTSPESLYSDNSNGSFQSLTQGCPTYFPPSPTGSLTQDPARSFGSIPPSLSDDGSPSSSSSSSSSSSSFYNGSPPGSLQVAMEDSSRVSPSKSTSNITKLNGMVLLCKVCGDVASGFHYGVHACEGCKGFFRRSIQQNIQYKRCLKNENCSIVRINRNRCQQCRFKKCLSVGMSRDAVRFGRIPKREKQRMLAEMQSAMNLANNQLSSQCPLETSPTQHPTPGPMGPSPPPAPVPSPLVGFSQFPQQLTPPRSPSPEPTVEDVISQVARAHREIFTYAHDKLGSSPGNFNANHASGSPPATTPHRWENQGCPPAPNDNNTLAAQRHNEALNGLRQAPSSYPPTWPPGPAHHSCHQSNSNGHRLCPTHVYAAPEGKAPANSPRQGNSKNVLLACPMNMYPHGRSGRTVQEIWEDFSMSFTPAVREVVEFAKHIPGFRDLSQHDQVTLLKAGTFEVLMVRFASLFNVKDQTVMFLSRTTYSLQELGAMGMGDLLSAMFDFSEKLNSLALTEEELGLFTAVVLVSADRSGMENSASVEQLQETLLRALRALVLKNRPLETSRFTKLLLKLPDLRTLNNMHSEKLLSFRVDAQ
HNF4A DNA FP: change in binding of human HNF4A to DNA, primary screen, biochemical, fluorescence polarization, FITC-DNA. AID 1224865, 2016. actives 0.3% (n = 360,000). 1 h. Hepatocyte nuclear factor 4-alpha (Homo sapiens), P41235. activity change, % at 10 µM; in the data active = activity change above about 30%, passing the limit was not always enough
CSN inh: inhibitors of CSN-mediated cullin deneddylation, primary screen, biochemical, fluorescence polarization, uHTS; Purified CSN, SCF-Nedd8-OG deneddylation; actives 0.38% (n = 360,000); inhibition, % at 12.5 µM;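 active = pattern-corrected inhibition above about 35%, with an unprinted fluorescence ratio check between 0.5 and 1.5, limit read from the data, passing the limit was not always enough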;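 also: 0% = enzyme with substrate and 100% = substrate without enzyme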
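Material: purified human Csn5 enzyme expressed in HEK293T cells / Medium: Tris buffer pH 7.5, NaCl, DTT, Tween-20, trehalose, ovalbumin / Compound dosing: 12.5 µM single point / Schedule: 90 min incubation of compound, enzyme and substrate at room temperature / Signal: fluorescence polarization of the substrate / Control set: no-enzyme wells high, enzyme-with-substrate wells low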
TPT1 inh confirm: Candida albicans TPT1 inhibitors, confirmation, biochemical, fluorescence polarization, triplicate | shares compounds with TPT1 inhibitor | recombinant caTPT1, RNase T1 coupled | inhibition, % at 5 µM | actives 74% (n = 2,400) | AID 2149, 2009;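 active = inhibition above the primary screen limit, the mean inhibition of all tested compounds plus 3 SD, cut at about 25% in these data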
RNase T1 inh: RNase T1 inhibitors, counter-screen for TPT1 inhibitor project, biochemical, fluorescence polarization | inhibition, % at 5 µM | RNase T1 cleavage, 1536-well | shares compounds with TPT1 inhibitor | actives 83% (n = 2,400);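 active = inhibition above the solvent-only control well mean plus 3 SD, limit set per screening run, cut at about 23% in these data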;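 also: plate controls were DMSO wells with enzyme for no effect and wells without RNase T1 for full effect; inhibitors block cleavage so intact labeled substrate keeps polarization high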
CSN deneddyl val: Csn5 deneddylation inhibitors, confirmation, biochemical, fluorescence polarization, single concentration, SCF-Nedd8OG substrate; shares compounds with CSN inh; Csn5 deneddylation of SCF-Nedd8OG, 90 min; AID 720654, 2013; actives 62% (n = 540); inhibition, % at 16.6 µM; in the data active = inhibition above about 50%;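 also: 0% = DMSO with enzyme and 100% = no enzyme wells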
MMP-2 counter: MMP-2 protease inhibition counter-screen, confirmation, counter-screen for CSN deneddylation inhibitor project, biochemical, fluorescence, single concentration | recombinant MMP-2, FRET substrate fluorescence, 60 min | inhibition, % at 16.6 µM | shares compounds with CSN inh | actives 33% (n = 540);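 active = corrected plate-normalized z-score of 5 or more, or -5 or less, or inhibition of 15% or more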;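 also: plate controls were DMSO wells with enzyme for no effect and buffer wells lacking MMP-2 for full effect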
Thrombin counter: thrombin (bovine) inhibition, counter-screen for CSN hits; shares compounds with CSN inh; AID 720656; inhibition, % at 16.6 µM; bovine thrombin cleavage of Ub4-pepOG, fluorescence polarization; actives 49% (n = 540);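 active = inhibition at or above a set limit, with a fluorescence interference ratio between 0.5 and a set maximum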
Numbers without * were called inactive; / = no result given; + = active, no number.

SMILES	TPT1 inhibitor	NR1D1 modulator	HNF4A DNA FP	CSN inh	TPT1 inh confirm	RNase T1 inh	CSN deneddyl val	MMP-2 counter	Thrombin counter
Cc1cccc(NC(=O)CSc2ncnc3sc(C)c(C)c23)n1	/	-2.4	7.3	7.0	/	/	/	/	/
Cc1cc(/C=N/Nc2ccc([N+](=O)[O-])cn2)c(C)n1-c1ccc(C(=O)O)cc1	53.5*	8.3	16.2	53.3*	68.0*	78.7*	90.3*	12.7	1.6
COc1cc(/C=C2\C(=O)ON=C2c2ccccc2)cc(Br)c1O	42.7*	-0.4	2.3	10.5	137.6*	139.1*	/	/	/
O=C(O)CC(C(=O)O)N1C(=O)/C(=C/C=C/c2ccco2)SC1=S (centres undefined)	66.7*	4.6	-41.0	48.2*	28.9*	35.6*	37.7	34.4*	49.4*
COC1=C/C(=C/c2c(N)n3cc(C)sc3nc2=O)C=CC1=O	81.4*	16.6	66.3*	77.7*	127.3*	128.4*	65.9*	-7.7	62.2*
COc1ccc(C(=O)c2sc3nc(C)cc(-c4cccs4)c3c2N)cc1OC	72.9*	3.1	35.5	20.1	72.6*	78.2*	/	/	/
C=CCN1C(=O)[C@@H](CC(=O)NCc2ccccc2)[C@]2(C(=O)OC)CCCCC=C12	/	-0.4	/	/	/	/	/	/	/
CN(C)c1ccc(/C=C/C(=O)c2cccnc2)cc1	92.9*	1.8	2.6	48.7*	100.1*	100.2*	52.3*	-43.2*	44.7*
Cc1nc(N2CCN(c3ccccc3)CC2)nc2c1C(=O)CCC2	-2.0	-2.5	2.5	-1.0	/	/	/	/	/
Cc1nc(-n2[nH]c3c(c2=O)CCCC3)[nH]c(=O)c1Cc1ccccc1	122.5*	-2.4	44.0*	52.2*	64.6*	76.5*	80.0*	-3.6	49.0*
COc1ccc(C(C(=O)NCC2CCCO2)N(Cc2ccccc2)C(=O)CNC(=O)c2ccco2)cc1OC (centres undefined)	-3.5	-1.0	-2.2	2.0	/	/	/	/	/
Cc1ccc2c(nc3s/c(=C\c4ccc(-c5ccccc5C(=O)O)o4)c(=O)n32)c1C	116.0*	-3.0	83.1	102.2*	137.8*	130.4*	-26.8	-26.8	17.6
CCOc1ccc(N(C)c2ccc(/C=C3/SC(=S)NC3=O)cc2)cc1	114.7*	17.4	108.3	87.4*	128.0*	127.4*	28.3	23.7*	65.9*
CC(C)OC(=O)CN1C(=O)S/C(=C/c2ccc(N3CCCCC3)o2)C1=O	180.2*	-6.2	8.9	51.5*	+	178.9*	73.2*	-114.2*	-73.3
O=C(O)CC(C(=O)O)N1C(=O)/C(=C/c2ccc(-c3nc4ccccc4s3)o2)SC1=S (centres undefined)	90.6*	-4.9	8.7	47.3*	109.0*	114.1*	81.8*	9.2	83.3*
CN1OC[C@@H]2CN(C(=S)Nc3cc(C(F)(F)F)cc(C(F)(F)F)c3)[C@H](c3ccccc3Br)C[C@@H]21	/	7.5	/	/	/	/	/	/	/
COc1ccc(N2C(=O)c3ccccc3NC(=O)C2C(=O)NCC(C)C)cc1 (centres undefined)	/	-4.3	1.0	1.6	/	/	/	/	/
Cn1cc(C=O)c2cc(F)ccc21	-1.9	-3.1	-2.4	-9.5	/	/	/	/	/
COC1=CC(=Cc2c(N)n3nc(CC(=O)N4CCCCC4)sc3nc2=O)C=C(OC)C1=O	30.7*	8.0	37.9*	77.6*	111.8*	110.4*	33.8	-10.7	73.7*
COc1cc(/C=C2/CC/C(=C/c3ccc(O)c(OC)c3)C2=O)ccc1O	112.7*	-1.8	48.2*	47.3*	117.0*	118.7*	61.9*	-16.8	71.9*
Cc1cn2c(N)c(/C=C3\C=Nc4ccccc43)c(=O)nc2s1	-2.2	-8.3	5.5	3.0	/	/	/	/	/
Cc1cc2c(nc1C)CCCN2S(=O)(=O)c1c(C)noc1C	/	-9.2	/	/	/	/	/	/	/
CCOC(=O)SC1=N/C(=C\c2ccc(N(C)C)cc2)C(=O)S1	82.2*	4.0	78.9*	42.6*	101.2*	101.9*	79.9*	-7.2	46.3*
N#Cc1ccc(-c2nc3ccc(Br)cn3c2Cc2cccc(Cl)c2)cc1	/	6.9	8.1	4.9	/	/	/	/	/
O=C(c1cccc(F)c1)n1ccc2ccc(-c3ccc4ccn(Cc5ccccc5)c4c3)cc21	/	8.1	/	/	/	/	/	/	/
SMILES	TPT1 inhibitor	NR1D1 modulator	HNF4A DNA FP	CSN inh	TPT1 inh confirm	RNase T1 inh	CSN deneddyl val	MMP-2 counter	Thrombin counter
CCC(C)N(Cc1ccc(OC)cc1OC)S(=O)(=O)c1cc(Br)ccc1Br (centres undefined)	/	5.5	/	/	/	/	/	/	/
O=[N+]([O-])c1ccc(O)c(N=Cc2sc3ccccc3c2O)c1	42.1*	20.8	33.5	44.0*	38.0*	53.5*	102.3*	8.1	50.7*
COc1ccccc1CNC1CCC12CCC(c1ccccc1)CC2 (centres undefined)	/	3.1	/	/	/	/	/	/	/
C[C@H]1Cn2nncc2Cn2c3ccccc3c(=O)n21	/	-4.3	/	/	/	/	/	/	/
C[C@@H]1CN([C@H](C)CO)C(=O)c2cc(NC(=O)Nc3ccccc3)ccc2O[C@@H](C)CCCCO[C@H]1CN(C)S(C)(=O)=O	/	4.1	/	/	/	/	/	/	/
CCC(C)n1c(NC(=O)c2ccccc2)c(C#N)c2nc3ccccc3nc21 (centres undefined)	116.5*	-0.2	32.6*	50.3*	79.7*	84.7*	156.1*	-12.4	54.0*
COc1ccc(/C=N/N2C(=O)CSC2=S)cc1Br	37.5*	-26.0	61.0*	58.1*	62.1*	69.6*	50.9*	5.4	54.2*
CN(C)c1ccc(/C=C/c2cccc[n+]2[O-])cc1	7.5	3.9	17.2	-1.8	/	/	/	/	/
COC(=O)C1CCC(CNC(=O)C(Cc2ccc3c(c2)OCO3)NC(C)=O)CC1 (centres undefined)	/	-1.6	/	/	/	/	/	/	/

Assay outcomes (PubChem BioAssay)
